The text below walks through data of paper PMC6226371 (Journal of medicinal chemistry, 2018).

Where two headings read alike, the source gives them in different places. Where only a bound is given, the exact number is not on record here.

In assay [1] the target is T1, hMC4R (Homo sapiens, UniProt P32245). Type of assay: cell-based.
Assay [2] concerns the target T1, hMC4R. Description: PRESTO-Tango β-arrestin2 recruitment assay, HTLA cells transfected with hMC4R. It is filed as cell-based. (In general: Activated receptors often draw arrestin, which recruitment assays turn into a signal.)
Assay [3] addresses T1, hMC4R. In words: AlphaScreen cAMP Schild analysis, inhibition of NDP-MSH agonist stimulation. It is filed as cell-based. As to conditions: antagonism of NDP-MSH, pA2 = −log(Ki). In outline: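 HEK293 cells stably expressing Flag-tagged hMC4R (calcium phosphate transfection, G418 selection), lifted with Versene, 10,000 cells/well in HBSS stimulation buffer (0.5 mM IBMX, 5 mM HEPES, 0.1% BSA, pH 7.4).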
In general terms: Bead proximity is the source of the signal in Alpha formats.

Assay [4] deals with mMC4R-NanoLuc and mMC4R-HaloTag homodimer (Mus musculus, UniProt P56450). In words: NanoBRET ligand-induced response of the mMC4R homodimer. Type of assay: cell-based. A general note: In BRET a luciferase serves as donor, and the signal depends on an acceptor being close.
Assay [5] addresses human melanocortin-4 receptor (hMC4R-Flag) (human) (UniProt P32245).
The test system of assay [6] is hMC4R. The following applies: 1 µM, not significant; cited from earlier work.

T1 sequence (P32245 whole entry): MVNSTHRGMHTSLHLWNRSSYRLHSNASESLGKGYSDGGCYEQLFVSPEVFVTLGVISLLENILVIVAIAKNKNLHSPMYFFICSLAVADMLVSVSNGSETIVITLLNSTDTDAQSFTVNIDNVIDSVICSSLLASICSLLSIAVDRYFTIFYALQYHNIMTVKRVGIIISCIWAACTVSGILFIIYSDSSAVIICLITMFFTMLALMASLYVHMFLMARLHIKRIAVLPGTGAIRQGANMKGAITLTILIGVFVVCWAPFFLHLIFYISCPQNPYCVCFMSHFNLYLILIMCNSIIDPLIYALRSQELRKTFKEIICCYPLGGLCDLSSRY
Sequence of human melanocortin-4 receptor (hMC4R-Flag) (human) (P32245 whole entry): as above
Sequence of mMC4R-NanoLuc and mMC4R-HaloTag homodimer (P56450 whole entry): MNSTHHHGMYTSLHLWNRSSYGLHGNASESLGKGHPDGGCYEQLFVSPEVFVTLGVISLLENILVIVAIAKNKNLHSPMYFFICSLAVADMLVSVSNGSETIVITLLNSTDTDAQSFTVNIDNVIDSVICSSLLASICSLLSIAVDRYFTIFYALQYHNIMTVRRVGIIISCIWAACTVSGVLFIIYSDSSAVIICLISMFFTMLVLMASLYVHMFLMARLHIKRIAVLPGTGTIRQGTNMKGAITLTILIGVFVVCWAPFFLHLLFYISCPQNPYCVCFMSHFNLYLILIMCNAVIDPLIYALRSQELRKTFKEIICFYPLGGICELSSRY
Sequence of mMC4R-NanoLuc and mMC4R-HaloTag homodimer (P56450 whole entry): as above

For the compound `CC(=O)N[C@@H](Cc1c[nH]cn1)C(=O)N[C@H](Cc1ccc2ccccc2c1)C(=O)N[C@@H](CCCNC(=N)N)C(=O)N[C@@H](Cc1c[nH]c2ccccc12)C(=O)N1CCC[C@H]1C(=O)NCC(=O)N1CCC[C@H]1C(=O)NCC(=O)N1CCC[C@H]1C(=O)NCC(=O)N1CCC[C@H]1C(=O)NCC(=O)N1CCC[C@H]1C(=O)NCC(=O)N1CCC[C@H]1C(=O)NCC(=O)N[C@@H](Cc1c[nH]cn1)C(=O)N[C@H](Cc1ccccc1)C(=O)N[C@@H](CCCNC(=N)N)C(=O)N[C@@H](Cc1c[nH]c2ccccc12)C(N)=O` [CJL-1–63], the “cAMP pharmacology” value at hMC4R [1] (hMC4R) is listed as “single digit nanomolar potent agonists”.
A word on the EC50: it is the concentration that produces a half-maximal response. Turning to `CC(=O)NCCCOCCOCCOCCCNC(=O)COCC(=O)N[C@@H](Cc1c[nH]cn1)C(=O)N[C@H](Cc1ccccc1)C(=O)N[C@@H](CCCNC(=N)N)C(=O)N[C@@H](Cc1c[nH]c2ccccc12)C(N)=O` [CJL-1–116], the concentration giving a half-maximal response (EC50) at hMC4R [1] amounted to 2 ± 0.3 nM; at hMC4R [2], 140 ± 70 nM. Further, the “fold increase in β-arrestin recruitment potency compared to CJL-1–14” value on hMC4R [2] (hMC4R) is on record as less than 3 fold.
With `CC(=O)N[C@@H](Cc1c[nH]cn1)C(=O)N[C@H](Cc1ccc2ccccc2c1)C(=O)N[C@@H](CCCNC(=N)N)C(=O)N[C@@H](Cc1c[nH]c2ccccc12)C(=O)NCCCOCCOCCOCCCNC(=O)COCC(=O)NCCCOCCOCCOCCCNC(=O)COCC(=O)N[C@@H](Cc1c[nH]cn1)C(=O)N[C@H](Cc1ccccc1)C(=O)N[C@@H](CCCNC(=N)N)C(=O)N[C@@H](Cc1c[nH]c2ccccc12)C(N)=O` [CJL-5–74], the “cAMP pharmacology” value on hMC4R [1] (hMC4R) was “single digit nanomolar potent agonists”.
Consider Ac-His-DNal(2ʹ)-Arg-Trp-NH2 [CJL-1–80], for which the “pA2 (Schild analysis)” value at hMC4R [3] stood at 7.82±0.03. Further, the “change in BRET signal from basal levels” value in assay [4] (10^−5, 10^−7 and 10^−9 M) is reported as “no significant changes”. Besides, the “cAMP signaling, % of maximal signal at 10 µM compared to control NDP-MSH maximal signal” value at hMC4R [1] (hMC4R, at 10 µM) came out at 50%. The “β-Arrestin recruitment, % of maximal signal at 10 µM compared to control NDP-MSH maximal signal” value on hMC4R [2] (hMC4R) stood at 30% at 10 µM; on hMC4R [2] (hMC4R, listed as Ac-His-DNal(2ʹ)-Arg-Trp-NH2) it was 30%.
Compound MTII (peptide) yielded a cAMP signaling EC50 (AlphaScreen, HEK293 cells stably expressing hMC4R) in assay [5] of 0.03 nM.
In assay [5], NDP-MSH (peptide) returned a cAMP signaling EC50 (AlphaScreen, HEK293 cells stably expressing hMC4R) of 0.06 nM.
As to α-MSH [reference compound], the “decrease of mean BRET signal compared to basal BRET signal” value in the assay with hMC4R [6] is reported as “approximately 20%”. The “reduction in BRET signal compared to basal signal” value in assay [4] (ligand at 10 µM) is reported as 15%.
